In ChEMBL document CHEMBL4028914, “Structure-Based Design of 6-Chloro-4-aminoquinazoline-2-carboxamide Derivatives as Potent and Selective p21-Activated Kinase 4 (PAK4) Inhibitors” (J Med Chem, 2018):
Active and inactive are the calls of the source. No cut-off for these calls is given here.

Assays:
[1] = target: T1, Serine/threonine-protein kinase PAK 4 (Homo sapiens, UniProt O96013); assay: Inhibition of human PAK4 kinase domain using coumarin and fluorescein-labeled ser/thr20 peptide as substrate preincubated for 15 mins followed by ATP addition measured after 60 mins by Z'-Lyte assay
Target sequence in this assay (O96013 whole entry, the tested form may be a part): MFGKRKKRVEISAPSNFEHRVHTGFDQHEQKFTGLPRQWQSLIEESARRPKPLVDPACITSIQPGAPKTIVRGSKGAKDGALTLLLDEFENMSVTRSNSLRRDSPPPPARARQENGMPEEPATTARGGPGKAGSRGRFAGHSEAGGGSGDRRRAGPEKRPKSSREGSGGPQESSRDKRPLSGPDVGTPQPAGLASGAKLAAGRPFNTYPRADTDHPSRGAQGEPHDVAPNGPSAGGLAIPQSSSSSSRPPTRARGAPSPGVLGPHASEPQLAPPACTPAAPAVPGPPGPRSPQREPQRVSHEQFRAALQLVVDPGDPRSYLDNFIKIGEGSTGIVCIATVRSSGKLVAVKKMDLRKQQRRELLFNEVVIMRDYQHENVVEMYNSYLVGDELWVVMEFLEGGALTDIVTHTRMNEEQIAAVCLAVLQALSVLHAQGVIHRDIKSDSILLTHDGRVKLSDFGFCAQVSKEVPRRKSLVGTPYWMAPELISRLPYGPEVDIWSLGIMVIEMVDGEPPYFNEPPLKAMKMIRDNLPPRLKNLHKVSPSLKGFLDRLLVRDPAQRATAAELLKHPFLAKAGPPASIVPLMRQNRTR

Homo sapiens = species on record: Homo sapiens; assay: Selectivity index, ratio of Ki for human PAK1 to Ki for human PAK4
How it was run: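 Ratio of PAK1 Ki to PAK4 Ki, both taken from the FRET-based Z′-Lyte assay.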

[2] = target: T2, Serine/threonine-protein kinase PAK 1 (Homo sapiens, UniProt Q13153); assay: Inhibition of human PAK1 kinase domain using coumarin and fluorescein-labeled ser/thr19 peptide as substrate preincubated for 15 mins followed by ATP addition measured after 60 mins by Z'-Lyte assay
How it was run: (§1)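 FRET-based Z′-Lyte kinase assay run per the kit instructions. Ki values are the average of at least two duplicate experiments; SEM < ±20%.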

[3] = target: T1, Serine/threonine-protein kinase PAK 4; assay: Binding affinity to biotin-labeled human truncated PAK4 kinase domain by surface plasmon resonance assay
How it was run: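 Binding to the truncated PAK4 was measured by SPR with multiconcentration kinetic analysis. Kd was taken from a 1:1 binding model fit.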
Target sequence in this assay (O96013 whole entry, the tested form may be a part): as above

[4] = target: T1, Serine/threonine-protein kinase PAK 4; assay: Binding affinity to human truncated PAK4 kinase domain assessed as change in melting temperature at 20 uM by SYPRO orange dye based differential scanning fluorimetry
How it was run: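 Melting-temperature shift of the compound–truncated PAK4 complex was measured by differential scanning fluorimetry, relative to the truncated PAK4 protein alone.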
Target sequence in this assay (O96013 whole entry, looked up, the tested form may be a part): as the sequence (O96013 whole entry, the tested form may be a part) above

[5] = target: T1, Serine/threonine-protein kinase PAK 4; assay: Inhibition of PAK4 (unknown origin) using histone H3 as substrate
Target sequence in this assay (O96013 whole entry, the tested form may be a part): as above

[6] = target: T2, Serine/threonine-protein kinase PAK 1; assay: Inhibition of PAK1 (unknown origin)
[7] = target: T1, Serine/threonine-protein kinase PAK 4; assay: Inhibition of GST-tagged human PAK4 (295 to 591 residues) expressed in Baculovirus expression system at 0.1 uM by Z'-Lyte assay relative to control
Target sequence in this assay (O96013 whole entry, looked up, the tested form may be a part): as the sequence (O96013 whole entry, the tested form may be a part) above

A549 [8] = assay: Antiproliferative activity against human A549 cells up to 72 hrs by MTT assay; format: functional, cell-based
A549 [9] = assay: Antimigratory activity against human A549 cells at 0.5 to 10 uM after 24 hrs by transwell assay; format: functional, cell-based
NCI-H460 [10] = assay: Antimigratory activity against human NCI-H460 cells at 0.5 to 10 uM after 24 hrs by transwell assay; format: functional, cell-based
A549 [11] = assay: Antiinvasive activity against human A549 cells at 0.5 to 10 uM after 24 hrs by transwell assay; format: functional, cell-based
NCI-H460 [12] = assay: Antiinvasive activity against human NCI-H460 cells at 0.5 to 10 uM after 24 hrs by transwell assay; format: functional, cell-based
HEK293 [13] = assay: Antimigratory activity against human HEK293 cells at 0.5 to 10 uM after 24 hrs by transwell assay; format: functional, cell-based
HEK293 [14] = assay: Antiinvasive activity against human HEK293 cells at 0.5 to 10 uM after 24 hrs by transwell assay; format: functional, cell-based
[15] = target: T1, Serine/threonine-protein kinase PAK 4; assay: Inhibition of human PAK4 in human A549 cells assessed as decrease in MMP2 expression up to 10 uM by Western blotting method; format: cell-based
Target sequence in this assay (O96013 whole entry, looked up, the tested form may be a part): as the sequence (O96013 whole entry, the tested form may be a part) above

[16] = target: T1, Serine/threonine-protein kinase PAK 4; assay: Inhibition of human PAK4 in human A549 cells assessed as decrease in phosphorylation levels of LIMK1 by Western blotting method; format: cell-based
Target sequence in this assay (O96013 whole entry, looked up, the tested form may be a part): as the sequence (O96013 whole entry, the tested form may be a part) above

[17] = target: T1, Serine/threonine-protein kinase PAK 4; assay: Inhibition of human PAK4 in human A549 cells assessed as decrease in phosphorylation of GEF-H1 at Ser810 residue up to 10 uM by Western blotting method; format: cell-based
Target sequence in this assay (O96013 whole entry, looked up, the tested form may be a part): as the sequence (O96013 whole entry, the tested form may be a part) above

[18] = target: T1, Serine/threonine-protein kinase PAK 4; assay: Inhibition of human PAK4 in human A549 cells assessed as decrease in phosphorylation levels of cofilin by Western blotting method; format: cell-based
Target sequence in this assay (O96013 whole entry, looked up, the tested form may be a part): as the sequence (O96013 whole entry, the tested form may be a part) above

[19] = target: T1, Serine/threonine-protein kinase PAK 4; assay: Inhibition of human PAK4 in human A549 cells assessed as decrease in phosphorylation levels of PAK4 at Ser474 residue by Western blot method; format: cell-based
A549 [20] = assay: Antimigratory activity against human A549 cells at 0.5 to 10 uM after 48 hrs by wound healing assay; format: functional, cell-based
[21] = target: T1, Serine/threonine-protein kinase PAK 4; assay: Inhibition of GST-tagged human PAK4 (295 to 591 residues) expressed in Baculovirus expression system by Z'-Lyte assay; how it was run: as §1
Target sequence in this assay (O96013 whole entry, the tested form may be a part): as above

[22] = target: Serine/threonine-protein kinase PAK 5 (Homo sapiens, UniProt Q9P286); assay: Inhibition of full length recombinant human His-tagged PAK5 […] expressed in Baculovirus expression system by Z'-Lyte assay
Serine/threonine-protein kinase PAK 5, sequence (Q9P286 whole entry): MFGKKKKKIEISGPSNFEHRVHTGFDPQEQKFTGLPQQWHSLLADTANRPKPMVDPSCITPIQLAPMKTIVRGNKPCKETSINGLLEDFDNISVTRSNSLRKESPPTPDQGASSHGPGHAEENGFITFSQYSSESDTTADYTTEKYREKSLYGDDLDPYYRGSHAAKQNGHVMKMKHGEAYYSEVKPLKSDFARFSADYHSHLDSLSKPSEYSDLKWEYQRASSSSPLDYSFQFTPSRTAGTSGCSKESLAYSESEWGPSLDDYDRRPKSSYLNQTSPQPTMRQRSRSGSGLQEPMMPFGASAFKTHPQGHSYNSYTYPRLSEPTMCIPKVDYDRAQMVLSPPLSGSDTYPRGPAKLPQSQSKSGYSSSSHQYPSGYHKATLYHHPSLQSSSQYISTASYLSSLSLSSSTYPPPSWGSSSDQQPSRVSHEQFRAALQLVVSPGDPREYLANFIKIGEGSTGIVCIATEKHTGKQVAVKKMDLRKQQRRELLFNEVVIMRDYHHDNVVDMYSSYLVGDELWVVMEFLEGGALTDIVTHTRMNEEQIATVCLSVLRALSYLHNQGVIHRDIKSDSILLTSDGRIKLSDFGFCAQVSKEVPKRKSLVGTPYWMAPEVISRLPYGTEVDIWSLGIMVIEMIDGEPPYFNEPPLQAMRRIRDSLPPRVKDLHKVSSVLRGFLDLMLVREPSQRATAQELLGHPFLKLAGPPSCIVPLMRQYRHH

T2 sequence (Q13153 whole entry, the tested form may be a part): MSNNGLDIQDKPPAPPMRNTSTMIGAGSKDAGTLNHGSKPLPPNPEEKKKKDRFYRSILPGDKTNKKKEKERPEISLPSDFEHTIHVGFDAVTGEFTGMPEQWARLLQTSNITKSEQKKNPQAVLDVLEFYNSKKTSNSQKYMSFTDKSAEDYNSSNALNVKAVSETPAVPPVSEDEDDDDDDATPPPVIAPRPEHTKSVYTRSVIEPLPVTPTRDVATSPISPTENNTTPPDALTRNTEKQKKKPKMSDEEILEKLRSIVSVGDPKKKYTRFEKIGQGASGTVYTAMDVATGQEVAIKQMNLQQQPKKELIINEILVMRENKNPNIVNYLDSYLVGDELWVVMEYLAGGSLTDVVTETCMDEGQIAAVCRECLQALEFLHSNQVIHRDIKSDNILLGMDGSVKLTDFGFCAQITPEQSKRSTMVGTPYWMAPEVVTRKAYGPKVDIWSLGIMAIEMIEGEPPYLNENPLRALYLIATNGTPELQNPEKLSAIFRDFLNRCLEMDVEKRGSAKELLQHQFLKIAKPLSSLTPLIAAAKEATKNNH

Structure (SMILES)	Ki [1]	Ratio Ki (Homo sapiens)	Ki [2]	further results
CNC1CCN(C(=O)c2nc(Nc3cc(C)[nH]n3)c3cc(Cl)ccc3n2)CC1	672 nM			
Cc1cc(Nc2nc(C(=O)N3CCNC(=O)C3)nc3ccc(Cl)cc23)n[nH]1	2410 nM			
NC1CCN(c2nc(Nc3cn(-c4ccccc4)cn3)c3cc(Cl)ccc3n2)CC1	1440 nM			
Cc1cc(Nc2nc(C(=O)NC3CCNCC3)nc3ccc(Cl)cc23)n[nH]1	325 nM			
CC[C@@H]1CN(C(=O)c2nc(Nc3cc(C4CC4)[nH]n3)c3cc(Cl)ccc3n2)CCN1	6 nM	61	368 nM	
Cc1cc(Nc2nc(C(=O)N3CCOCC3)nc3ccc(Cl)cc23)n[nH]1	2170 nM			Kd [3]: 1940 nM
Cc1cc(Nc2nc(C(=O)N3CCC(N)CC3)nc3ccc(Cl)cc23)n[nH]1	354 nM			
Cc1cc(Nc2nc(C(=O)NC3CNC3)nc3ccc(Cl)cc23)n[nH]1	782 nM			
O=C(c1nc(Nc2cc(C3CC3)[nH]n2)c2cc(Cl)ccc2n1)N1CCNCC1	16 nM	172	2750 nM	Kd [3]: 16 nM
C[C@@H]1CN(C(=O)c2nc(Nc3cc(C4CC4)[nH]n3)c3ccccc3n2)CCN1	17 nM	63	1070 nM	
Cc1cc(Nc2nc(C(=O)N3CC(C)NC(C)C3)nc3ccc(Cl)cc23)n[nH]1 (mixture of isomers)	119 nM			
C[C@@H]1CN(C(=O)c2nc(Nc3cc(C4CC4)[nH]n3)c3cc(F)ccc3n2)CCN1	16 nM	31	503 nM	
COc1cccc(Nc2nc(NCC3CCCO3)c3ccccc3n2)c1 (configuration not stated)				IC50 [5]: 14900 nM; IC50 [6]: 48400 nM
COc1ccc2nc(C(=O)N3CCN[C@H](C)C3)nc(Nc3cc(C4CC4)[nH]n3)c2c1	36 nM	> 126	> 4520 nM	
Cc1cc(Nc2nc(C(=O)N3CCN(C)CC3)nc3ccc(Cl)cc23)n[nH]1	768 nM			
Cc1cc(Nc2nc(C(=O)N3CCC(O)CC3)nc3ccc(Cl)cc23)n[nH]1	3820 nM			
C[C@@H]1CN(C(=O)c2nc(Nc3cc(C4CC4)[nH]n3)c3cc(Br)ccc3n2)CCN1	11 nM	190	2080 nM	
Cc1cc(Nc2nc(C(=O)N3CCC(C)(O)CC3)nc3ccc(Cl)cc23)n[nH]1	3890 nM			
CC(C)n1cnc(Nc2nc(N3CCC(N)CC3)nc3ccc(Cl)cc23)c1	884 nM			
C[C@@H]1CN(C(=O)c2nc(Nc3cc(C4CC4)[nH]n3)c3cc(Cl)ccc3n2)CCN1 [listing 2 of 2 here]			3110 nM	IC50 [21]: 11.1 nM; IC50 [22]: 15 nM
Cc1cc(Nc2nc(C(=O)N(C)C3CCCNC3)nc3ccc(Cl)cc23)n[nH]1 (racemic)	1630 nM			
C[C@H]1CN(C(=O)c2nc(Nc3cc(C4CC4)[nH]n3)c3cc(Cl)ccc3n2)CCN1	28 nM	25	690 nM	
NC1CCN(c2nc(Nc3cc(C4CC4)[nH]n3)c3cc(Cl)ccc3n2)CC1	16 nM	19	288 nM	Kd [3]: 6 nM
C[C@@H]1CN(C(=O)c2nc(Nc3cc(C4CC4)[nH]n3)c3ccc(Cl)cc3n2)CCN1	7 nM	57	401 nM	
Cc1cc(Nc2nc(C(=O)N3CCNC[C@@H]3C)nc3ccc(Cl)cc23)n[nH]1	218 nM	> 21	> 4520 nM	

The next lines start with results.

Ki [1]	Ratio Ki (Homo sapiens)	Ki [2]	Structure (SMILES)	further results
77 nM			CC(C)c1cc(Nc2nc(N3CCC(N)CC3)nc3ccc(Cl)cc23)n[nH]1	
26 nM	15	383 nM	C[C@H]1CNCCN1C(=O)c1nc(Nc2cc(C3CC3)[nH]n2)c2cc(Cl)ccc2n1	
99 nM	18	1890 nM	Cc1cc(Nc2nc(N3CCC(N)CC3)nc3ccc(Cl)cc23)n[nH]1	Kd [3]: 43 nM
256 nM			NC1CCN(c2nc(Nc3cc(-c4ccccc4)[nH]n3)c3cc(Cl)ccc3n2)CC1	
114 nM	> 40	> 4520 nM	CC1CN(C(=O)c2nc(Nc3cc(C4CC4)[nH]n3)c3cc(Cl)ccc3n2)CC(C)N1 (mixture of isomers)	
652 nM			NC1CCN(c2nc(Nc3cn(C4CC4)cn3)c3cc(Cl)ccc3n2)CC1	
151 nM	> 30	> 4520 nM	Cc1cc(Nc2nc(C(=O)N3CCNC[C@H]3C)nc3ccc(Cl)cc23)n[nH]1	
710 nM	> 14	> 10000 nM	Cn1cnc(Nc2nc(N3CCC(N)CC3)nc3ccc(Cl)cc23)c1	ΔTm [4]: 0.5 °C; Kd [3]: 156 nM
	346		C[C@@H]1CN(C(=O)c2nc(Nc3cc(C4CC4)[nH]n3)c3cc(Cl)ccc3n2)CCN1 [listing 1 of 2 here]	inhibition [7]: > 80%; Activity (A549 [8]): Active; Activity (A549 [9]): Active; Activity (NCI-H460 [10]): inactive; Activity (A549 [11]): Active; Activity (NCI-H460 [12]): inactive; Activity (HEK293 [13]): inactive; Activity (HEK293 [14]): inactive; inhibition [15]: Active; inhibition [16]: Dose-dependent effect; inhibition [17]: Active; inhibition [18]: Dose-dependent effect; inhibition [19]: Dose-dependent effect; Activity (A549 [20]): Active
45 nM	> 222	> 10000 nM	Cc1cc(Nc2nc(C(=O)N3CCNCC3)nc3ccc(Cl)cc23)n[nH]1	Kd [3]: 66 nM
674 nM			Cc1cc(Nc2nc(C(=O)N3CCC(C)(N)CC3)nc3ccc(Cl)cc23)n[nH]1	
51 nM	> 196	> 10000 nM	Cc1cc(Nc2nc(C(=O)N3CCN[C@H](C)C3)nc3ccc(Cl)cc23)n[nH]1	
576 nM			Cc1cc(Nc2nc(C(=O)N(C)C3CCNCC3)nc3ccc(Cl)cc23)n[nH]1	
17 nM	122	2080 nM	C[C@@H]1CNCCN1C(=O)c1nc(Nc2cc(C3CC3)[nH]n2)c2cc(Cl)ccc2n1	
306 nM	> 15	> 4520 nM	Cc1cc(Nc2nc(C(=O)N3CCN[C@@H](C)C3)nc3ccc(Cl)cc23)n[nH]1	
